Published values collected from several papers.
Lines come from different studies, so protocols differ.
Sample: plasma

Structure (SMILES) | species | route | dose | setting | Cmax [ng/mL]
COc1ccc(N(Cc2csc(-c3ccccc3)n2)C(=O)CCCCCC(=O)NO)cc1 | female Sprague-Dawley rat | oral | 30 mg/kg |  | 4.73
C[C@H]1Oc2cc(cnc2N)-c2c(nn(C)c2C#N)CN(C)C(=O)c2ccc(F)cc21 | male Sprague-Dawley rat | oral | 10 mg/kg | single dose | 468
C=CC(=O)N1CCC[C@@H](n2nc(-c3ccc(Oc4ccccc4)cc3)c3c(N)ncnc32)C1 | rat | oral | 40 mg/kg |  | 84.4
Cc1cc2c(C(N)=O)cccc2n1-c1nc2c(c(NCc3ccccc3)n1)CCCN2 | male Sprague-Dawley rat | intravenous | 1 mg/kg | single dose | 802
O=C1CCC(N2Cc3cc(C4CCN(Cc5ccccc5)CC4)ccc3C2=O)C(=O)N1 (stereo not drawn) | male Sprague-Dawley rat | intravenous | 1 mg/kg |  | 113
CC[C@@H]([C@H](C)O)n1ncn(-c2ccc(N3CCN(c4ccc(OC[C@@H]5CO[C@@](Cn6cncn6)(c6ccc(F)cc6F)C5)cc4)CC3)cc2)c1=O | Sprague-Dawley rat | oral | 40 mg/kg |  | 703
COc1cc(-c2cc(C(C)=O)n3ccccc23)c(OC)cc1Cn1ccnc1 | male Sprague-Dawley rat | oral | 5 mg/kg |  | 876
CCN(CC)Cc1ccc2cc(COC(=O)Nc3ccc(C(=O)NO)cc3)ccc2c1 | male Sprague-Dawley rat | oral | 10 mg/kg |  | 2650
COc1cc(C2C3=C(COC3=O)N(CCO)c3cc4c(cc32)CCC4)cc(OC)c1OC (stereo not drawn) | female Sprague-Dawley rat | intraperitoneal | 50 mg/kg |  | 915
C1=C/COCc2cc(ccc2OCCN2CCCC2)Nc2nccc(n2)-c2cccc(c2)COC/1 | male Sprague-Dawley rat | oral | 36 mg/kg |  | 333
CC(=O)O[C@@H]1CC[C@@]2(C)[C@@H](CC[C@]3(C)[C@@H]2C(=O)C=C2[C@@H]4[C@@H](C)[C@H](C)CC[C@]4(C)CC[C@]23C)[C@@]1(C)C(=O)O | female Wistar rat | oral | 1 mg/kg | single dose | 3360
COc1nc(-c2cccc(-c3ccccc3)c2C)ccc1CNCCNC(=O)CCCCCCCCCCC(=O)N1CCN(CCNC(=O)c2cc3c(=O)n4cccc(C)c4nc3n(CCc3cccs3)c2=N)CC1 | male Sprague-Dawley rat | oral | 40 mg/kg |  | 20.2
CCCc1nc2c(C)cc(-c3nc4ccccc4n3C)cc2n1Cc1ccc(-c2ccccc2C(=O)O)cc1 | male Sprague-Dawley rat | oral | 8 mg/kg | single dose | 136
CCCCC(=O)Nc1ccc(-c2ccc3ncn(CCC)c(=O)c3c2)cn1 | male rat | intravenous | 2.5 mg/kg |  | 3090
CONC(=O)c1cccc2c1cc(C)n2-c1nc2c(c(NCc3ccccc3)n1)CCCN2 | male Sprague-Dawley rat | oral | 10 mg/kg | single dose | 23.4
